We go through 13 compounds from ChEMBL document CHEMBL4024796, “Phenylthiomethyl Ketone-Based Fragments Show Selective and Irreversible Inhibition of Enteroviral 3C Proteases” (J Med Chem, 2018).

Molecules are shown by their SMILES. pIC50, pKi: −log10 of the molar value. Activity calls are given as the source filed them. No cut-off for these calls is given here.

Data set [1] concerns the target T1, Genome polyprotein (Coxsackievirus B3 (strain Nancy), UniProt P03313). Description: Reversible inhibition of Coxsackievirus B3 C-terminal His6-tagged protease 3C expressed in Escherichia coli BL21(DE3) using N-Dabcyl-KTLEALFQGPPVYE-(Edans)-NH2 as substrate after 30 mins by fluorescence assay. A digest of the protocol: (§1)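 FRET cleavage assay in 100 mM HEPES-NaOH pH 7.5, 1 mM EDTA, 0.01% Triton X. Enzyme added from a 40 µM stock, substrate diluted to 20 µM before addition. Inhibitor in DMSO, DMSO alone as control. Fluorescence at 538 nm (ex 355 nm) over 30 min, triplicates. Apparent IC50 from nonlinear fit of vi/v0 = 1/(1+[I]/IC50)^h. Ki from koff/kon for covalent reversible binding.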

Data set [2] has as its target Genome polyprotein (Coxsackievirus B3 (strain Nancy)) (UniProt P03313). Description: Inhibition of Coxsackievirus B3 C-terminal His6-tagged protease 3C expressed in Escherichia coli BL21(DE3) using N-Dabcyl-KTLEALFQGPPVYE-(Edans)-NH2 as substrate preincubated up to 60 mins followed by substrate addition by fluorescence assay. As to conditions: TDE = time-dependent effect. A digest of the protocol:
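Enzyme and inhibitor (or DMSO) preincubated in assay buffer (HEPES-NaOH pH 7.5, EDTA, Triton X) for 60, 40, 20 or 0 min under a lid. Reaction started by FRET substrate addition and followed 60 min by fluorescence (ex 355/em 538 nm). Triplicates per incubation time. Relative activity calculated for every 5-min step of the reaction.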
Target sequence in this assay (P03313 whole entry): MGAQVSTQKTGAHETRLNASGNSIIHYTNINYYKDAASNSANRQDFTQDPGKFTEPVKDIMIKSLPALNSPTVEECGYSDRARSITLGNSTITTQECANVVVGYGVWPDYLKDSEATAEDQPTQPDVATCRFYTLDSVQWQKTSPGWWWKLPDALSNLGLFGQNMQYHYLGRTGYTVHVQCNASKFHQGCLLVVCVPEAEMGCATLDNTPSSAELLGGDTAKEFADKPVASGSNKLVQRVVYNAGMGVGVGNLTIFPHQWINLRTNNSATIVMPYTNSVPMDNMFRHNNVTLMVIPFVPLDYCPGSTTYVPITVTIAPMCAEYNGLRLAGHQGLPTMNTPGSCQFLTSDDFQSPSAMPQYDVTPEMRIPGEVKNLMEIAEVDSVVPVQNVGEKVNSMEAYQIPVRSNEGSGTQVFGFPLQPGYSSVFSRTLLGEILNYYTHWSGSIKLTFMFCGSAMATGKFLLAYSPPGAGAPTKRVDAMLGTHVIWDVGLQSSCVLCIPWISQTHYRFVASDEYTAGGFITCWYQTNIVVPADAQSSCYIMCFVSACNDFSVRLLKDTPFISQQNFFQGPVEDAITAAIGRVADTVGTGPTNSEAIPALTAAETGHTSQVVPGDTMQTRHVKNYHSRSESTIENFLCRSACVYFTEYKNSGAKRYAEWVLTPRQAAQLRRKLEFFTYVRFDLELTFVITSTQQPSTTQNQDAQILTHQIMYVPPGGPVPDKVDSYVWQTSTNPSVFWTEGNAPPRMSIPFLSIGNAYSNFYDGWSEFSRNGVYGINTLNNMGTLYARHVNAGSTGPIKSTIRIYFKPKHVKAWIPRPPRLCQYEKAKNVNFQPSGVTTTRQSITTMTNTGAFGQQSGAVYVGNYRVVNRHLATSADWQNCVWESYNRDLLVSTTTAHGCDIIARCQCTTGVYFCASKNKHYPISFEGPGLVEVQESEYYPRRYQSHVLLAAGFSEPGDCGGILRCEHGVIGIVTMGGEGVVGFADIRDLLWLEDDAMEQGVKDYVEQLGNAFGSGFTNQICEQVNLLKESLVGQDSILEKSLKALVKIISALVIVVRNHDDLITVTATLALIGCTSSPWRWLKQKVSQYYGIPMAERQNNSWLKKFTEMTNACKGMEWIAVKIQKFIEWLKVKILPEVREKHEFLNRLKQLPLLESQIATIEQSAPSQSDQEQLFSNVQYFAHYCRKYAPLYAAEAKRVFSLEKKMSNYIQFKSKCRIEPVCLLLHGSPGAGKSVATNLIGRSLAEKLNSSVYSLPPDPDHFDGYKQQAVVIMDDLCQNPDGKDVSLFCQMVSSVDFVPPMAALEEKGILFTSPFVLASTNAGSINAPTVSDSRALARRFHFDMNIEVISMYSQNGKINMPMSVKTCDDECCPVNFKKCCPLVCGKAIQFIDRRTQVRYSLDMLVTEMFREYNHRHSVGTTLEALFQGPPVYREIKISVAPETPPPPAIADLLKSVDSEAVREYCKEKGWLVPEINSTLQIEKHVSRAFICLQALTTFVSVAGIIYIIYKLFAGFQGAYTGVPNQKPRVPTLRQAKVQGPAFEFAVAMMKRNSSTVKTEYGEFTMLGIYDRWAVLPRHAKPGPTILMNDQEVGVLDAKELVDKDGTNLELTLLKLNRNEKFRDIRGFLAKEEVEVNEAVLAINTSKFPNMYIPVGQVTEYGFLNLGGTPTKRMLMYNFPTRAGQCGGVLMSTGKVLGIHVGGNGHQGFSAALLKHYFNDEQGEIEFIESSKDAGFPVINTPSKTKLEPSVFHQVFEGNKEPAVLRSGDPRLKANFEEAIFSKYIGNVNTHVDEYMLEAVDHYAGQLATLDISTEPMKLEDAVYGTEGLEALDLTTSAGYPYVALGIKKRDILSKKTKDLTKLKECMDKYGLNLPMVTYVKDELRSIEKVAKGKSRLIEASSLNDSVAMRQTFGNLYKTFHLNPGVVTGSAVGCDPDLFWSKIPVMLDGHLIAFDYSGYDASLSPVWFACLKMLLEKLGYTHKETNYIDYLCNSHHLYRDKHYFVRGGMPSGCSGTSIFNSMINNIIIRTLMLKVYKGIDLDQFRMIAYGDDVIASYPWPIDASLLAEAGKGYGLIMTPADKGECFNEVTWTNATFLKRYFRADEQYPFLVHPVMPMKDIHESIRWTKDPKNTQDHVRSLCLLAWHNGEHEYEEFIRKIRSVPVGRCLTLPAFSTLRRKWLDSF

Data set [3] can be described thus: Reversible inhibition of Enetrovirus D68 C-terminal His6-tagged protease 3C expressed in Escherichia coli BL21(DE3) using N-Dabcyl-KTLEALFQGPPVYE-(Edans)-NH2 as substrate after 30 mins by fluorescence assay. The arrangement: species or system enterovirus D68. A digest of the protocol: (§2)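 Enzyme added from 40 μM and substrate from 20 μM working solutions, inhibitor in DMSO, DMSO alone as control. Fluorescence read at ex 355/em 538 nm over 30 min, triplicates. Apparent IC50 from a Hill-type fit of initial velocities; kobs for covalent reversible inhibition from progress-curve fits.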

Data set [4] has as its target Genome polyprotein (Coxsackievirus B3 (strain Nancy)) (UniProt P03313). As to the kind of experiment: Inhibition of Coxsackievirus B3 C-terminal His6-tagged protease 3C expressed in Escherichia coli BL21(DE3) at 650 uM using N-Dabcyl-KTLEALFQGPPVYE-(Edans)-NH2 as substrate after 30 mins by fluorescence assay relative to control. A digest of the protocol:
as §2
Target sequence in this assay (P03313 whole entry): as above

The nature of data set [5]: Drug level in HEPES-NaOH buffer treated with 7,7-dimethyl-2,5-dioxo-5,6,7,8-tetrahydro-2H-chromene-3-carboxamide overnight by LC-MS analysis.
The nature of data set [6]: Glutathione reactivity assessed as GSH-adduct formation after 2 to 24 hrs by LC-MS/MS analysis. A digest of the protocol:
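Inhibitor in DMSO at 2.5 mM, mixed with equimolar glutathione in assay buffer (100 mM HEPES-NaOH, 1 mM EDTA, 0.01% Triton X, pH 7.5). Held at room temperature for 2 h and 24 h, with an aliquot taken by LC/MS after each period. Controls for each inhibitor omitted glutathione.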

Data set [7] has as its target Genome polyprotein (Coxsackievirus B3 (strain Nancy)) (UniProt P03313). Description: Irreversible inhibition of Coxsackievirus B3 C-terminal His6-tagged protease 3C expressed in Escherichia coli BL21(DE3) assessed as ratio of Kinact to Ki using N-Dabcyl-KTLEALFQGPPVYE-(Edans)-NH2 as substrate after 30 mins by fluorescence assay. A digest of the protocol: (§3)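 Same FRET assay (HEPES-NaOH 100 mM, EDTA 1 mM, Triton X 0.01%, pH 7.5; ex 355/em 538 nm; triplicates). kobs for irreversible inhibition obtained by fitting progress curves to [P]=vi/kobs(1−e^(−kobs·t)). kinact/KI taken from the slope of the linear portion of kobs versus inhibitor concentration.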
Target sequence in this assay (P03313 whole entry): as above

The test system of data set [8] is enterovirus D68. Description: Binding affinity to Enetrovirus D68 C-terminal His6-tagged protease 3C at Cys60 residue expressed in Escherichia coli BL21(DE3) assessed as adduct formation after 30 mins by fluorescence assay.
Data set [9] has as its system enterovirus D68. As to the kind of experiment: Irreversible inhibition of Enetrovirus D68 C-terminal His6-tagged protease 3C expressed in Escherichia coli BL21(DE3) assessed as ratio of Kinact to Ki using N-Dabcyl-KTLEALFQGPPVYE-(Edans)-NH2 as substrate after 30 mins by fluorescence assay. A digest of the protocol:
as §3

Data set [10] concerns enterovirus D68. As to the kind of experiment: Binding affinity to Enetrovirus D68 C-terminal His6-tagged protease 3C at Cys147 residue expressed in Escherichia coli BL21(DE3) assessed as adduct formation after 30 mins by fluorescence assay.
Data set [11] concerns the target Genome polyprotein (Coxsackievirus B3 (strain Nancy)) (UniProt P03313). As to the kind of experiment: (§4) Inhibition of Coxsackievirus B3 C-terminal His6-tagged protease 3C expressed in Escherichia coli BL21(DE3) using N-Dabcyl-KTLEALFQGPPVYE-(Edans)-NH2 as substrate after 30 mins by fluorescence assay. A digest of the protocol: as §1
Target sequence in this assay (P03313 1541-1723 limits assumed): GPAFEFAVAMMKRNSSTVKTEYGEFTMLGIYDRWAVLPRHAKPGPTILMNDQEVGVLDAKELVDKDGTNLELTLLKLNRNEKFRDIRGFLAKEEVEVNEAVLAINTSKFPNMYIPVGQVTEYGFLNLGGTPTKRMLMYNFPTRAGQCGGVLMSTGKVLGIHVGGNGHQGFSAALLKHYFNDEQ
The target is the same in data set [12]. As to the kind of experiment: Irreversible inhibition of Coxsackievirus B3 C-terminal His6-tagged protease 3C expressed in Escherichia coli BL21(DE3) assessed as thioether adduct formation after 60 mins by MALDi-TOF spectral analysis.
Target sequence in this assay (P03313 whole entry): as the sequence (P03313 whole entry) above
The target is the same in data set [13]. Description: Irreversible inhibition of Coxsackievirus B3 C-terminal His6-tagged protease 3C expressed in Escherichia coli BL21(DE3) assessed as protein-compound adduct formation after 60 mins by LC-MS analysis.
Target sequence in this assay (P03313 whole entry): as above
Data set [14] shares this target. Description: Irreversible inhibition of Coxsackievirus B3 C-terminal His6-tagged protease 3C expressed in Escherichia coli BL21(DE3) after 60 mins by LC-MS analysis.
Target sequence in this assay (P03313 whole entry): as above
Data set [15] has the same target. Description: Inhibition of Coxsackievirus B3 C-terminal His6-tagged protease 3C expressed in Escherichia coli BL21(DE3) at 100 uM using N-Dabcyl-KTLEALFQGPPVYE-(Edans)-NH2 as substrate preincubated up to 60 mins followed by substrate addition by fluorescence assay. As to conditions: TDE = time-dependent effect. A digest of the protocol: (§5)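 CVB3 3Cpro preincubated with inhibitor (or DMSO control) in 100 mM HEPES-NaOH pH 7.5, 1 mM EDTA, 0.01% Triton X, lid-covered, for 60, 40, 20 or 0 min. Substrate then added and reaction followed 60 min (ex 355/em 538 nm). Relative activity calculated per 5-min step versus control. Triplicates per incubation time.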

Data set [16] has the same target. As to the kind of experiment: Inhibition of Coxsackievirus B3 C-terminal His6-tagged protease 3C expressed in Escherichia coli BL21(DE3) at 500 uM using N-Dabcyl-KTLEALFQGPPVYE-(Edans)-NH2 as substrate preincubated up to 60 mins followed by substrate addition by fluorescence assay. As to conditions: TDE = time-dependent effect. A digest of the protocol: as §5

For data set [17], the target named is T1, Genome polyprotein. The data set is described as §4. A digest of the protocol:
as §1

Data set [18] can be described thus: Solubility of the compound. It counts as physicochemical.

T1 sequence (P03313 1541-1723 limits assumed): as the sequence (P03313 1541-1723 limits assumed) above

As a reminder, the pKi is the Ki on a negative log10 scale, so that one unit is a factor of ten. Read a low pKi as a high Ki. Usually inhibition stands for how much of the control response was suppressed. As to `CC(=O)c1cc(C(N)=O)n(C/C=C/c2ccccc2)c1`, the figures for the pKi (on Genome polyprotein [1]; in data set [3]) were 3.71 and 3.37, respectively. Also, in data set [2], the inhibition entry was “Tde”.

`Cn1cc(C(=O)CSc2nnnn2C)cc1C(N)=O` had an inhibition in [4] of less than 20%.

For the compound `NC(=O)c1cc(C(=O)C(Sc2ccccc2)Sc2ccccc2)cn1C/C=C/c1ccccc1`, the pKi at Genome polyprotein [1] was 3.57. Besides, the inhibition entry in [2] is “Tde”.

In data set [4], `Cn1cc(C(=O)Cn2cccc(C(F)(F)F)c2=O)cc1C(N)=O` gave an inhibition of less than 20%.

Consider `CC1(C)CC(=O)c2cc(C(=O)O)c(=O)oc2C1`, for which the Drug metabolism entry in [5] is reported as “Metabolite detected”.

On to `NC(=O)c1cc(C(=O)CBr)cn1C/C=C/c1ccccc1`, for which the inhibition result in data set [2] is “Tde”. Moreover, the Drug metabolism result in [6] is reported as “Metabolite detected”. Moreover, the results for the Ratio (in data set [7]; in the data set with enterovirus D68 [9]) were 1710 M⁻¹ s⁻¹ and 1210 M⁻¹ s⁻¹, respectively. Also, the result with enterovirus D68 [8] and with enterovirus D68 [10] was Active.

As to `O=C(CSc1ccccc1)c1ccccc1`, the inhibition entry in data set [4] is “inactive”.

Take `Cn1cc(C(=O)CSc2ccccc2)cc1C(N)=O`: the inhibition entry in data set [4], in [12], in data set [13] and in data set [14] was “Active” each time. Further, the inhibition entry in [11] was “Dose-dependent effect”; in data set [15], “Tde”. Besides, the Ratio in data set [7] was determined as 16.8 M⁻¹ s⁻¹; with enterovirus D68 [9], 21.3 M⁻¹ s⁻¹. Moreover, the result in the data set with enterovirus D68 [10] was Active.

Regarding `Cc1ccc2[nH]c(C)c(C(=O)CSc3ccccc3)c2c1`, the inhibition result in [4] was “inactive”.

Consider `CC(=O)c1c(C)[nH]c(C(N)=O)c1C`, for which the inhibition in [4] is less than 20%.

For the compound `NC(=O)c1cc(C(=O)CSc2ccccc2)cn1C/C=C/c1ccccc1`, the inhibition entry in [2] is “Tde”. In addition, in data set [6], the Drug metabolism result is “Metabolite detected”. The Ratio in data set [7] was 54.4 M⁻¹ s⁻¹; in the data set with enterovirus D68 [9], 160 M⁻¹ s⁻¹. The result with enterovirus D68 [10] was Active.

What is called pIC50 is the negative decadic logarithm of the IC50, by convention in mol/L. A high value points to a small IC50. Regarding `CC1(C)CC(=O)c2cc(C(N)=O)c(=O)oc2C1`, the figures for the inhibition entry in data set [16], in [4] and in data set [11] were “Tde”, more than 30% and “Dose-dependent effect”, respectively. This compound also gave a pIC50 against Genome polyprotein [17] of 3.45. The negative-log Ki (pKi) on Genome polyprotein [17] is 3.41.

With `NC(=O)n1cc(C(=O)c2cc(O)ccc2Cl)cn1`, the solubility entry in data set [18] is recorded as “Insoluble”.
